Each compound was assayed on Aorta (assay: Vasorelaxant activity in Wistar rat thoracic aortic ring assessed as inhibition of norepinephrine hydrochloride-induced contraction treated after noradrenaline challenge). Conditions: not given; call rule not given here.
Assay type: functional, tissue-based
Procedure, shortened: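 Aortic ring preparations held under resting tension below 2 g and allowed to stabilise for 2 h. Contraction to norepinephrine hydrochloride (10^-6 M) was recorded before and after exposure to increasing concentrations of test compound. Tension was measured isometrically. Compounds were taken from 0.01 M DMSO stocks, and DMSO-alone controls were run at matching concentrations. Activity was reported as IC50.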

IC50	SMILES
Not Active	COc1ccc2ccc(=O)oc2c1-c1cc(-c2ccc([N+](=O)[O-])cc2)nc(N)n1
Not Active	Cc1cc(-c2ccccc2)nc(Nc2ccc3oc(=O)ccc3c2)n1
Not Active	COc1ccc2ccc(=O)oc2c1C(=O)/C=C/c1ccc(C)cc1

Same assay, conditions: Rattus norvegicus, Wistar, Aorta; read-out: IC50

SMILES	IC50 [µM]
COc1ccc2ccc(=O)oc2c1-c1cc(-c2cccs2)nc(N)n1	650
COc1ccc2ccc(=O)oc2c1C(=O)/C=C/c1ccc(C(F)(F)F)cc1	374
COc1ccc2ccc(=O)oc2c1C(=O)/C=C/c1ccc([N+](=O)[O-])cc1	700
COc1ccc2ccc(=O)oc2c1C(C)=O	479
COc1ccc2ccc(=O)oc2c1C(=O)/C=C/c1ccccc1	526
COc1ccc2ccc(=O)oc2c1C(=O)/C=C/c1cccs1	371
COc1ccc2ccc(=O)oc2c1C(=O)/C=C/c1ccc(C)o1	566
COc1ccc2ccc(=O)oc2c1-c1cc(-c2ccc(SC)cc2)nc(N)n1	1140
COc1ccc2ccc(=O)oc2c1-c1cc(-c2ccccc2)nc(N)n1	800
COc1ccc2ccc(=O)oc2c1-c1cc(-c2ccc(C(F)(F)F)cc2)nc(N)n1	1060
COc1ccc2ccc(=O)oc2c1C(=O)/C=C/c1ccc(SC)cc1	705
COc1cc2nc(N3CCN(C(=O)c4ccco4)CC3)nc(N)c2cc1OC [PRAZOSIN]	487

Continued, values first:

IC50 [µM]	SMILES
700	Cc1nc(Nc2ccc3oc(=O)ccc3c2)nc(Cl)c1CCCl
468	Cc1cc(Cl)nc(Nc2ccc3oc(=O)ccc3c2)n1
595	N#Cc1c(N)nc(Nc2ccc3oc(=O)ccc3c2)nc1-c1ccccc1
411	Cc1cc(C)nc(Nc2ccc3oc(=O)ccc3c2)n1
1230	COc1ccc2ccc(=O)oc2c1-c1cc(-c2ccc(C)o2)nc(N)n1
421	CCN(CC)c1ccc(-c2nc(Nc3ccc4oc(=O)ccc4c3)[nH]c(=O)c2C#N)cc1
816	O=c1cc(O)nc(Nc2ccc3oc(=O)ccc3c2)[nH]1
468	N/C(=N/O)c1c(N)nc(Nc2ccc3oc(=O)ccc3c2)nc1-c1ccccc1
466	N/C(=N/O)c1c(-c2ccccc2)nc(Nc2ccc3oc(=O)ccc3c2)[nH]c1=O
932	COc1ccc2ccc(=O)oc2c1-c1cc(-c2ccc(C)cc2)nc(N)n1
453	O=c1ccc2cc(Nc3nc(Cl)cc(Cl)n3)ccc2o1
700	Cc1cc(=O)[nH]c(Nc2ccc3oc(=O)ccc3c2)n1
495	CCN(CC)c1cc(C)nc(Nc2ccc3oc(=O)ccc3c2)n1
547	N#Cc1c(-c2ccccc2)nc(Nc2ccc3oc(=O)ccc3c2)[nH]c1=O
418	N=C(N)Nc1ccc2oc(=O)ccc2c1
532	Nc1ccc2oc(=O)ccc2c1

Same assay, conditions: Rattus norvegicus, Wistar, Aorta; read-out: pIC50 (converted)

IC50 [µM]	SMILES
876	COc1ccc2ccc(=O)oc2c1-c1cc(-c2ccc(SC)cc2)nc(N)n1
1070	COc1ccc2ccc(=O)oc2c1-c1cc(-c2ccc(C)cc2)nc(N)n1
1250	COc1ccc2ccc(=O)oc2c1-c1cc(-c2ccccc2)nc(N)n1

Source: ChEMBL document CHEMBL1828630, “Design, synthesis and vasorelaxant evaluation of novel coumarin-pyrimidine hybrids” (Bioorg Med Chem, 2011)
